Assay results taken from paper PMC8232391 (Drug Design, Development and Therapy, 2021).

Assays:
[1] = Stability of DUV in spiked human plasma samples; type: in vitro ADME
[2] = Stability of stock and working standard solutions of DUV; type: physicochemical; conditions: refrigerator temperature (8°C) for 30 days
Summary of the method: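 Stock solutions (1.0 mg mL–1 in acetonitrile) and working standards diluted in mobile phase were held 24 h at room temperature and 30 days refrigerated (below 10°C). They were then analysed by the HPLC-FD method against freshly spiked calibration standards.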

SMILES: C[C@H](Nc1ncnc2[nH]cnc12)c1cc2cccc(Cl)c2c(=O)n1-c1ccccc1 [DUV, 8-chloro-2-phenyl-3-[(1S)-1-(7H-purin-6-ylamino)ethyl]isoquinolin-1-one]
- Time stable in spiked human plasma ([1]; autosampler storage conditions): ≥ 48 h
- Time stable in spiked human plasma ([1]; room temperature on the bench): ≥ 6 h
- Stability in spiked human plasma ([1]; three freeze–thaw cycles): stable
- Stability in spiked human plasma ([1]; −80°C for 60 days): stable
- Stability of stock and working standard solutions [2]: stable
